Measured values from different studies.
Lines come from different studies, so protocols differ.
Target: NAD-dependent protein deacetylase sirtuin-1 (SIRT1, Homo sapiens, UniProt Q96EB6)
Effect on: enzyme activity
Mode: inhibitor
Residues used in one study (Q96EB6 193-741): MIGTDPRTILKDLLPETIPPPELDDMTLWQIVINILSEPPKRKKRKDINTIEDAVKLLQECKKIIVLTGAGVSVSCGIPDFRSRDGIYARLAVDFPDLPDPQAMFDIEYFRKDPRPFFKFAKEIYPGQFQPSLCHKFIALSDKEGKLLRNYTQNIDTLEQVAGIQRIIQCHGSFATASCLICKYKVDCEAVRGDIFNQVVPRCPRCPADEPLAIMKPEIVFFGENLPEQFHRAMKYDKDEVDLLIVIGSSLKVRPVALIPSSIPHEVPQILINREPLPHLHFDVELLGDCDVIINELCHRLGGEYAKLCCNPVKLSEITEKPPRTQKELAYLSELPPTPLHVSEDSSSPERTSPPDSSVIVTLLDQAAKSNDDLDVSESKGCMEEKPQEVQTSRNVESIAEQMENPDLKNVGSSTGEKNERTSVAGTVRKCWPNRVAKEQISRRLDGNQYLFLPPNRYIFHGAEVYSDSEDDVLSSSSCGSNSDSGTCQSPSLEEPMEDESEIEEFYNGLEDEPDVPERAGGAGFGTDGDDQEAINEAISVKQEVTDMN

`CC(=S)NCCCC[C@H](NC(=O)OCc1ccccc1)C(=O)N[C@@H](Cc1c[nH]c2ccccc12)C(=O)N[C@@H](CCC(=O)O)C(N)=O` gave an inhibition of 83% (1 µM).
The inhibition of `Ic1cccc2cnccc12` is reported as 2% (10 µM).
`CCCCCC1C=Cc2cc(Cl)cc(Br)c2O1` (stereo not shown) gave an inhibition of 7.1% (fluorescence; 200 µM).
`CCCCCCCCCCCCNC(=S)NCCCC[C@H](NC(=O)OCc1ccccc1)C(=O)N[C@@H](Cc1c[nH]c2ccccc12)C(=O)N[C@@H](CCCNC(=N)N)C(N)=O` has an inhibition of 52% (1 µM).
For `NC(=O)CCNC(=S)NCCCC[C@H](NS(=O)(=O)c1cccc(F)c1)C(=O)N[C@@H](Cc1c[nH]c2ccccc12)C(=O)NC1CCC1`, the inhibition was 3% (10 µM).
For `Cc1ccc(C(=O)Nc2ccc(S(=O)(=O)O)c3cc(S(=O)(=O)O)cc(S(=O)(=O)O)c23)cc1NC(=O)c1cccc(NC(=O)Nc2cccc(C(=O)Nc3cc(C(=O)Nc4ccc(S(=O)(=O)O)c5cc(S(=O)(=O)O)cc(S(=O)(=O)O)c45)ccc3C)c2)c1`, the inhibition was 74% (10 µM).
`O=C(NC1CCC1)[C@H](Cc1c[nH]c2ccccc12)NC(=O)[C@H](CCCCNC(=S)NCCc1nnn[nH]1)NS(=O)(=O)c1cccc(F)c1` gave an inhibition of 17% (10 µM).
`CCCCC[C@@H]1CC(=O)c2cc(Cl)cc(Br)c2O1` has an inhibition of 5.3% (fluorescence; 200 µM).
`O=C(NC1CCC1)[C@H](Cc1c[nH]c2ccccc12)NC(=O)[C@H](CCCCNC(=S)NCc1n[nH]c(=S)o1)NS(=O)(=O)c1cccc(F)c1` gave an inhibition of 37% (30 µM).
The inhibition of `CCCCCC1CC(=O)c2ccc(F)cc2O1` (stereo not shown) is reported as 3.8% (fluorescence; 200 µM).
